Experimental data gathered from unrelated publications.
Lines come from different studies, so protocols differ.
G protein-coupled receptor 88: G protein-coupled receptor 88 (Homo sapiens, UniProt Q9GZN0)
PDGFRA: Platelet-derived growth factor receptor alpha (PDGFRA, Homo sapiens, UniProt P16234)
Cnr2: Cannabinoid receptor 2 (Cnr2, Mus musculus, UniProt P47936)

Compound	target	test	test system	setting	endpoint	value
CCCc1ccc(-c2ccc([C@@H](CO)C(=O)N[C@H](C)c3ccccc3)cc2)cc1	G protein-coupled receptor 88	cAMP, agonist, TR-FRET			Emax	96%
C#Cc1n[nH]c2c(-c3cn([C@@H](C)c4ccccn4)c(=O)[nH]c3=O)cc(F)cc12	Ephrin type-B receptor 1 (EPHB1, Homo sapiens, UniProt P54762)	enzyme activity, inhibitor		0.1 µM	inhibition	1.8%
COc1ncccc1-c1cnn2ccc(N3CCN(C(=O)OC(C)C)CC3)nc12	PDGFRA	binding, competition with immobilised ligand		1 µM	remaining binding	100%
Cc1nn(C)cc1-c1nc2c(N3CCN(Cc4ccc(Cl)cc4)CC3)c(Cl)cnc2[nH]1	Cyclin-dependent kinase 13 (CDK13, Homo sapiens, UniProt Q14004)	binding, competition with immobilised ligand		1 µM	remaining binding	77%
Cn1cc(-c2cc(F)cc(N3CCn4c(cc5c4CCCC5)C3=O)c2CO)cc(Nc2ccc(N3CCN(C4COC4)CC3)cn2)c1=O	PDGFRA	enzyme activity, inhibitor		0.1 µM	inhibition	23%
CCCC#Cc1ccc([C@@H](CO)C(=O)N[C@H](C)c2ccccc2)cc1	G protein-coupled receptor 88	cAMP, agonist, TR-FRET			Emax	92%
CCOC(=O)[C@](CC)(CCC[S+]([O-])CCOCCOCCNC(=O)OC(C)(C)C)NC(=O)c1ccc(C2CC2)c(Cc2ccc(F)cc2)n1 (some centres unmarked)	Cnr2	cAMP, agonist			Emax	79%
CCC[C@@H](C)COc1ccc([C@@H](CO)C(=O)N[C@H](C)c2ccccc2)cc1	G protein-coupled receptor 88	cAMP, agonist, TR-FRET	CHO		Emax	105%
CC[C@H](NC(=O)OCc1ccccc1)C(=O)N[C@H](C(=O)N[C@@H](CC(C)C)C(=O)N(C)N(C#N)CCC(N)=O)C(C)(C)C	Procathepsin L (CTSL, Homo sapiens, UniProt P07711)	enzyme activity, inhibitor			kon	17300 M⁻¹ s⁻¹
CCOC(=O)C(CC)(CCCSCCOCCOCCOCCNC(=O)OC(C)(C)C)NC(=O)c1ccc(C2CC2)c(Cc2ccc(F)cc2)n1 (centres unmarked)	Cnr2	cAMP, agonist			Emax	87%
Cn1cc(-c2cccc(N3CCc4c(sc5c4CC(C)(C)C5)C3=O)c2CO)cc(Nc2ccncn2)c1=O	Platelet-derived growth factor receptor alpha (PDGFRA, Homo sapiens, UniProt P16234, T674I)	enzyme activity, inhibitor		1 µM	inhibition	-4%
CC[C@H](C)COc1ccc([C@@H](CO)C(=O)N[C@H](C)c2ccccc2)cc1	G protein-coupled receptor 88	cAMP, agonist, TR-FRET			Emax	88%
Nc1ncc(-c2nc(N3CCOCC3)nc(N3CCOCC3)n2)c(C(F)F)n1	Mitogen-activated protein kinase kinase kinase kinase 5 (MAP4K5, Homo sapiens, UniProt Q9Y4K4)	binding, competition with immobilised ligand		10 µM	remaining binding	100%
Cc1nc2c(=O)n(C)c(=O)nc-2n(C)n1	Protein disulfide-isomerase (P4HB, Homo sapiens, UniProt P07237)	thermal stability, DSF		1 µM	ΔTm	-1.43 °C
